Our source for the Km, kcat and kcat/Km values is ChEMBL document CHEMBL1147081, “Structure of the deacetylase LpxC bound to the antibiotic CHIR-090: Time-dependent inhibition and specificity in ligand binding” (Proc Natl Acad Sci U S A, 2007).

Substrate in data set [1]: C[C@@H](O)[C@H](NC(=O)c1ccc(C#Cc2ccc(CN3CCOCC3)cc2)cc1)C(=O)NO
The data set is described as follows: Activity of Rhizobium leguminosarum LpxC S214G mutant. The essentials:
(§1)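 Wild-type and site-directed mutant LpxC (E. coli, R. leguminosarum) expressed and purified, then assayed by a previously described method. Substrate was UDP-3-O-(R-3-hydroxymyristoyl)-N-acetylglucosamine, varied for Michaelis–Menten analysis. KM and kcat came from data sets pooling multiple independent experiments.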

Substrate in data set [2]: C[C@@H](O)[C@H](NC(=O)c1ccc(C#Cc2ccc(CN3CCOCC3)cc2)cc1)C(=O)NO
The data set is described as follows: Ratio of Kcat to Km of Rhizobium leguminosarum LpxC S214G mutant. The method in brief: as §1

Substrate in data set [3]: C[C@@H](O)[C@H](NC(=O)c1ccc(C#Cc2ccc(CN3CCOCC3)cc2)cc1)C(=O)NO
The data set is described as follows: Activity of Rhizobium leguminosarum LpxC W206Q/S214G mutant. The essentials:
as §1

Substrate in data set [4]: C[C@@H](O)[C@H](NC(=O)c1ccc(C#Cc2ccc(CN3CCOCC3)cc2)cc1)C(=O)NO
In words: Ratio of Kcat to Km of Rhizobium leguminosarum LpxC W206Q/S214G mutant. The essentials:
as §1

Substrate in data set [5]: C[C@@H](O)[C@H](NC(=O)c1ccc(C#Cc2ccc(CN3CCOCC3)cc2)cc1)C(=O)NO
The data set is described as follows: Ratio of Kcat to Km for Escherichia coli LpxC. The method in brief: as §1

Substrate in data set [6]: C[C@@H](O)[C@H](NC(=O)c1ccc(C#Cc2ccc(CN3CCOCC3)cc2)cc1)C(=O)NO
The data set is described as follows: Activity of Escherichia coli LpxC. The essentials: as §1

Substrate in data set [7]: C[C@@H](O)[C@H](NC(=O)c1ccc(C#Cc2ccc(CN3CCOCC3)cc2)cc1)C(=O)NO
The data set is described as follows: Ratio of Kcat to Km of Escherichia coli LpxC Q202W/G210S mutant. The essentials: as §1

Substrate in data set [8]: C[C@@H](O)[C@H](NC(=O)c1ccc(C#Cc2ccc(CN3CCOCC3)cc2)cc1)C(=O)NO
In words: Activity of Escherichia coli LpxC Q202W/G210S mutant. The essentials: as §1

B1: UDP-3-O-acyl-N-acetylglucosamine deacetylase (Rhizobium leguminosarum bv. trifolii (strain WSM1325)), C6ARS9 S214G (protein)
chain: MAIGLLGFQTTVSRPVTLSGTGVHSGAEVSITLNPAESDTGVVFQRLHDNGDITELKAVSSQVGNTDLCTVLGFSPAHSVATIEHVMAAVYALGLDNVVIEVQGSEMPIMDGSSLPFVEAIEQVGLVSLGVKRRYIRITKPVRIEHGGSWSEFRPYDGTRFEVEIDFECPLIGRQKWAGDMTPAVFKAELSRARTFGFMRDVERLWASGHALGGSLENSVVISDDNTVINVEGLRYAKDEFVRHKTLDAVGDLSLAGVQFIGCYRSYRGGHKMNANALKALLADSSAYEVVETSTPRQRVAARELIAVSASEFAPWSA
In general, Km refers to the concentration of substrate that gives half-maximal velocity. What is called kcat is the maximal rate divided by the concentration of active sites. Broadly, the kcat/Km is the turnover number divided by the Michaelis constant. For the protein B1, in data set [1], the Michaelis-Menten constant (Km) amounted to 3.9 µM and the kcat turned out to be 0.12 s⁻¹. Moreover, the kcat/Km in data set [2] is 3.1 10^4/M/s.

B2: UDP-3-O-acyl-N-acetylglucosamine deacetylase (Rhizobium leguminosarum bv. trifolii (strain WSM1325)), C6ARS9 W206Q,S214G (protein)
chain: MAIGLLGFQTTVSRPVTLSGTGVHSGAEVSITLNPAESDTGVVFQRLHDNGDITELKAVSSQVGNTDLCTVLGFSPAHSVATIEHVMAAVYALGLDNVVIEVQGSEMPIMDGSSLPFVEAIEQVGLVSLGVKRRYIRITKPVRIEHGGSWSEFRPYDGTRFEVEIDFECPLIGRQKWAGDMTPAVFKAELSRARTFGFMRDVERLQASGHALGGSLENSVVISDDNTVINVEGLRYAKDEFVRHKTLDAVGDLSLAGVQFIGCYRSYRGGHKMNANALKALLADSSAYEVVETSTPRQRVAARELIAVSASEFAPWSA
Turning to B2, in data set [3], the Michaelis-Menten constant (Km) was found to be 10 µM and the kcat amounted to 0.14 s⁻¹. In addition, the kcat/Km in data set [4] is 1.4 10^4/M/s.

B3: UDP-3-O-acyl-N-acetylglucosamine deacetylase (Escherichia coli K-12), P0A725 (protein)
chain: MIKQRTLKRIVQATGVGLHTGKKVTLTLRPAPANTGVIYRRTDLNPPVDFPADAKSVRDTMLCTCLVNEHDVRISTVEHLNAALAGLGIDNIVIEVNAPEIPIMDGSAAPFVYLLLDAGIDELNCAKKFVRIKETVRVEDGDKWAEFKPYNGFSLDFTIDFNHPAIDSSNQRYAMNFSADAFMRQISRARTFGFMRDIEYLQSRGLCLGGSFDCAIVVDDYRVLNEDGLRFEDEFVRHKMLDAIGDLFMCGHNIIGAFTAYKSGHALNNKLLQAVLAKQEAWEYVTFQDDAELPLAFKAPSAVLA
For B3, the kcat/Km in data set [5] is 1.1 10^6/M/s. Moreover, in data set [6], the Michaelis-Menten constant (Km) amounted to 4 µM and the turnover number (kcat) was 4.2 s⁻¹.

B4: UDP-3-O-acyl-N-acetylglucosamine deacetylase (Escherichia coli K-12), P0A725 Q202W,G210S (protein)
chain: MIKQRTLKRIVQATGVGLHTGKKVTLTLRPAPANTGVIYRRTDLNPPVDFPADAKSVRDTMLCTCLVNEHDVRISTVEHLNAALAGLGIDNIVIEVNAPEIPIMDGSAAPFVYLLLDAGIDELNCAKKFVRIKETVRVEDGDKWAEFKPYNGFSLDFTIDFNHPAIDSSNQRYAMNFSADAFMRQISRARTFGFMRDIEYLWSRGLCLGSSFDCAIVVDDYRVLNEDGLRFEDEFVRHKMLDAIGDLFMCGHNIIGAFTAYKSGHALNNKLLQAVLAKQEAWEYVTFQDDAELPLAFKAPSAVLA
Take B4: the specificity constant (kcat/Km) in data set [7] is 1.5 10^6/M/s. Besides, in data set [8], the Michaelis constant (Km) was 11 µM and the kcat is 1.6 s⁻¹.
